Rows were chosen to be rich in hits. Some 1.7% of all compounds tested hit in one or more screens of this group.
Rpn11 block – Rpn11 (PSMD14) deubiquitinase inhibitors, primary screen, biochemical, fluorescence polarization, uHTS. 0.59% of 360,000 active. human 26S proteasome, Ub4-pepOG fluorescence polarization; 20S core pre-blocked with epoxomicin. AID 588493, 2011. inhibition, % at 20 µM. 26S proteasome non-ATPase regulatory subunit 14 (Homo sapiens), O00487;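 active means inhibition at 20 µM, scaled to each plate's controls, above about 33%, limit read from the data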
HNF4A DNA FP – change in binding of human HNF4A to DNA, primary screen, biochemical, fluorescence polarization, FITC-DNA | 0.3% of 360,000 active | AID 1224865, 2016 | activity change, % at 10 µM | 1 h | Hepatocyte nuclear factor 4-alpha (Homo sapiens), P41235; in the data active means activity change above about 30%, passing the limit was not always enough
Target sequence (P41235 whole entry, looked up): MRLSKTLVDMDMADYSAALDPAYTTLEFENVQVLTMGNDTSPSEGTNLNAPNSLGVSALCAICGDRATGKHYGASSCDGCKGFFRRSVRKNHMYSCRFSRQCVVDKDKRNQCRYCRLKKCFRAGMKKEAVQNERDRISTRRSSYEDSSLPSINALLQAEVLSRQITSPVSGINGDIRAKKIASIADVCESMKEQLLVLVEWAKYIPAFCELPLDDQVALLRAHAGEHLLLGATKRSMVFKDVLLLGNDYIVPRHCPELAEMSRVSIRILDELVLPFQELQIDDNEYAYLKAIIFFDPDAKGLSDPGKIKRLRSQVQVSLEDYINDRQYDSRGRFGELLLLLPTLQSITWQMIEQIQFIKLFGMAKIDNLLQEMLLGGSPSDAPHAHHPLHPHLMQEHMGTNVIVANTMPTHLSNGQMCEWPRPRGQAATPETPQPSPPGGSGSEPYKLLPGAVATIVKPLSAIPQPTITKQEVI
CSN inh – inhibitors of CSN-mediated cullin deneddylation, primary screen, biochemical, fluorescence polarization, uHTS. inhibition, % at 12.5 µM. 0.38% of 360,000 active. Purified CSN, SCF-Nedd8-OG deneddylation;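 active means pattern-corrected inhibition above about 35%, with an unprinted fluorescence ratio check between 0.5 and 1.5, limit read from the data, passing the limit was not always enough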
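Test system: Human Csn5 produced in HEK293T cells | Compound: 12.5 µM single point | Times: 90 min, room temperature | Signal: Fluorescence polarization readout | Read-out basis: % inhibition of substrate cleavage by Csn5 | Controls: no-enzyme wells high, enzyme-with-substrate wells low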
TPT1 inhibitor – Candida albicans TPT1 enzyme inhibitors, primary screen, biochemical, fluorescence polarization; 0.81% of 300,000 active; recombinant caTPT1, FP RNA substrate dephosphorylation; inhibition, % at 5 µM; tRNA 2'-phosphotransferase TPT1 (Candida albicans SC5314);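 active means inhibition above the mean of all tested compounds plus 3 SD, set per screening campaign, cut at about 24% in these data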
IDE inh – human IDE inhibitors in live cells, primary screen, fluorescence polarization, HEK cells, FAbetaB substrate; Insulin-degrading enzyme (Homo sapiens), P14735; FAbetaB cleavage; inhibition, % at 5.59 µM; 0.41% of 320,000 active;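 active means percent inhibition above the average of all tested compounds plus 3 SD, set per screening campaign, cut at about 16% in these data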;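 further: IDE supplied by intact live HEK cells; FP after avidin binding of uncleaved biotin substrate so inhibition keeps polarization high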
IDE cell activ – human IDE activators in live cells, primary screen, fluorescence polarization, HEK cells, FAbeta-B substrate; Insulin-degrading enzyme (Homo sapiens), P14735; FAbeta-B cleavage; 0% vehicle, 100% cell-free pure enzyme wells; activation, % at 5.96 µM; 0.073% of 340,000 active; AID 493087, 2011;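 active means activation above the mean of all tested compounds plus 3 SD, set per screening campaign, cut at about 17% in these data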
Numbers stand for hits; 0 = inactive; - = not tested or not shown; ! = a repeat was not active.

SMILES	Rpn11 block	HNF4A DNA FP	CSN inh	TPT1 inhibitor	IDE inh	IDE cell activ
O=C(Nc1ccc2nc(-c3cccs3)c(-c3cccs3)nc2c1)NC1CC1	37	0	0	0	0	0
Cn1c(CNC(=O)c2ccccc2F)nnc1SCC(=O)c1ccccc1	0	0	0	0	0	0
COc1cc2c3nnc(-c4ccc(F)cc4)c-3cn(Cc3cccc(F)c3)c2cc1OC	-	115	0	0	0	0
CC(C)n1cc(/C=N/Nc2ccc(Cl)c(C(=O)O)c2)c2ccccc21	0	0	39.6	0	0	0
Cn1cc(S(=O)(=O)N2CCOCC2)cc1C(=O)O	0	0	0	-	0	0
CC(C)(C)NC(=S)NCC1CC1	0	0	0	0	0	0
COc1ccc(/C=C2\Oc3cc(OCC(=O)N4CCC(C(=O)O)CC4)ccc3C2=O)c(OC)c1OC	0	0	0	0	0	23
N#C/C(=C\c1ccc([N+](=O)[O-])o1)c1nc2ccccc2[nH]1	-	-	-	29	0	-
Cc1nc(SCc2ccc(Cl)c(Cl)c2)n[nH]1	0	118	0	-	-	0
CNC[C@@H](CC1CCCCC1)NC[C@H](CC(C)C)NCCc1cccc(C(F)(F)F)c1	0	0	0	0	0	21
O=C(NCc1cccc(C(F)(F)F)c1)c1cccc2c1C(=O)c1ccc(N3CCC(Cc4ccccc4)CC3)cc1S2(=O)=O	0	0	0	-	0	0
CN(C)S(=O)(=O)c1cc(NC(=O)CN2CCc3ccccc32)ccc1Cl	0	0	0	0	0	0
CC(OC(=O)c1cccc(Cl)c1)C(=O)NC1CCCCC1C (stereo not given)	0	0	57	0	0	0
Cc1ccc2[nH]c(C(=O)NCCN3CCCC3)cc2c1	0	0	0	0	0	0
COC(=O)c1ccc(C)c(NC(=O)CCSc2ccc(Cl)cc2)c1	0	95	0	0	0	0
Cc1cc(C(=O)CCC(=O)N(C)CC(=O)Nc2ccccc2Br)c(C)s1	0	0	54	0	0	0
c1ccc2c(c1)[nH]c1c(N3CCN(C4CCCCC4)CC3)ncnc12	0	0	0	0	0	0
Cc1ccc(-n2nc(-c3ccco3)cc2C(=O)O)cc1	0	0	38	0	0	0
C=CCNC(=O)/C(C#N)=C/c1c(N2CCCCCC2)nc2ccccn2c1=O	0	0	57	0	0	0
CC(=O)N1CCc2c(sc(NC(=O)C3CC3)c2-c2nc3ccccc3s2)C1	-	35	44	0	0	0
COCCNC(=O)Nc1ccc2nc(-c3cccs3)c(-c3cccs3)nc2c1	0	0	0	0	0	0
COc1cc(C(=O)NCCCc2nc3ccccc3n2Cc2cc(C)ccc2C)cc(OC)c1OC	0	37.0	0	0	0	0
Cc1c(Br)cccc1NC(=O)C1(C)CCN1C(C)C (stereo not given)	0	0	0	-	-	-
Cc1ccccc1CN1CCN(CCCc2ccccc2)C(CCO)C1 (stereo not given)	0	0	0	0	0	0
O=C(Cc1ccc(-n2c(=O)[nH]c3ccsc3c2=O)cc1)N1CCN(c2ccc(Cl)cc2)CC1	0	0	0	0	21.1	0
N=C1/C(=C\c2ccc(-c3cc(Cl)cc(Cl)c3)o2)C(=O)N=C2SC=C(c3ccccc3)N12	0	0	0	0	0	0
Cc1[nH]c2ccccc2c1/C=N/Nc1ccc([N+](=O)[O-])cc1S(=O)(=O)Nc1ccc(Cl)cc1	-	94	44	0	0	0
CC[C@@H](C)[C@H](NC(=O)Cc1c(C)c2c(cc(C)c3c(C)c(C)oc32)oc1=O)C(=O)O	0	0	0	-	-	0
Cc1cc(C)c[n+](-c2nc3ccccc3nc2C(=C=[N-])C#N)c1	0	43.8!	0	0	0	0

Screening results (PubChem BioAssay)
